Test results reported in ChEMBL document CHEMBL4014344, “Discovery of the Soluble Guanylate Cyclase Stimulator Vericiguat (BAY 1021189) for the Treatment of Chronic Heart Failure” (J Med Chem, 2017).
Calls of active or inactive are those of the source. The rule behind the calls is not given here.

Key:
[1] = Terminal half life in iv dosed Wistar rat blood after 24 hrs by LC-MS analysis; type: ADME, organism-based; details: whole blood, read-out: beta t1/2 (converted)
Procedure, shortened: (§1)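 Male Wistar rats and female beagle dogs. iv in plasma/DMSO (rat) or H2O/PEG 400/EtOH (dog). Oral gavage in H2O/PEG 400/EtOH for both. Rats jugular-catheterised ≥1 d before dosing. Usually >10 blood samples, at least two after 24 h. Plasma quantified by LC-MS with internal standard. CL, t1/2, Vss and F calculated from plasma curves. Blood clearance via blood/plasma ratio (20 min blood incubation).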

Cytochrome P450 3A4 = Cytochrome P450 3A4 (Homo sapiens, UniProt P08684); test: Inhibition of human liver microsomes CYP3A4 using midazolam as substrate preincubated with compound followed by substrate addition; type: ADME
Rattus norvegicus [2] = test: Effect on mortality in L-NAME-treated renin transgenic rat co-expressing RenTG(mRRen2)27 assessed as survival rate at 3 mg/kg administered qd via oral gavage up to 21 days (reference value: 25%); type: functional; details: 504 h
[3] = Oral bioavailability in Wistar rat administered via oral gavage after 24 hrs by LC-MS analysis; type: ADME, organism-based; details: in vivo; procedure, shortened: as §1
[4] = Stimulation of rat sGC expressed in CHO cells using GTP as substrate assessed as increase in cGMP formation treated for 6 mins in presence of 100 nM SNAP by luminescence assay; type: cell-based
Procedure, shortened: (§2)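 CHO reporter cells overexpressing sGC, cultured 1 or 2 d, then loaded 3 h with coelenterazine in calcium-free Tyrode. Compound serial dilutions applied 6 min. Calcium added (final 3 mM) and luminescence read for 40 s by CCD camera. SNAP co-applied at 30 or 100 nM where stated. ODQ condition: 10 μM ODQ pretreatment for 3 h.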

[5] = Clearance in iv dosed Wistar rat blood after 24 hrs by LC-MS analysis; type: ADME, organism-based; details: whole blood; procedure, shortened: as §1
[6] = Drug metabolism in human hepatocytes assessed as CYP-mediated methyl 4,6-diamino-2-(5-fluoro-1H-pyrazolo[3,4-b]pyridin-3-yl)pyrimidin-5-ylcarbamate metabolite formation; type: ADME, cell-based
[7] = Clearance in rat hepatocytes at 1 uM up to 90 mins by LC-MS/MS analysis; type: ADME, cell-based, Hepatocyte
Procedure, shortened: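 Rat hepatocytes at 1 × 10^6 viable cells/mL (trypan blue-corrected) in Williams' medium E, 1 μM substrate, MeCN ≤1%, 37 °C, pH 7.4. Sampled at 2−90 min, quenched with MeCN, analysed by LC-MS/MS.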

[8] = Stimulation of rat sGC expressed in CHO cells using GTP as substrate assessed as increase in cGMP formation treated for 6 mins in presence of 30 nM SNAP by luminescence assay; type: cell-based; procedure, shortened: as §2
Heart [9] = test: Cardiotoxicity in Wistar rat assessed as effect on left ventricular diastolic pressure administered for 20 mins; type: toxicity, tissue-based
Procedure, shortened: (§3)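 Male Wistar rats (200−250 g) anesthetized with Narcoren 100 mg/kg ip. Excised heart Langendorff-perfused at constant flow 10 mL/min with Krebs−Henseleit buffer gassed with 95% O2/5% CO2. Values expressed as relative change from baseline before compound application.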

Saphenous artery = test: Vasorelaxant activity in nirate-tolerant Chinchilla rabbit saphenous artery ring administered at the beginning of the last resting period of 28 mins in presence of sorbide dinitrate; type: functional; details: Oryctolagus cuniculus
Heart [10] = test: Antihypertensive activity in Wistar Langendorff-perfused heart rat model assessed as reduction in coronary perfusion pressure administered for 20 mins; type: functional, tissue-based; procedure, shortened: as §3
Rattus norvegicus [11] = test: Antihypertensive activity in L-NAME-treated renin transgenic rat co-expressing RenTG(mRRen2)27 assessed as reduction in plasma ANP levels at 3 to 10 mg/kg administered qd via oral gavage up to 21 days; type: functional, organism-based
Procedure, shortened: (§4)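 Male RenTG(mRRen2)27 rats, 8 weeks old, given L-NAME in drinking water (50 mg/L) throughout. Randomised to placebo (2 mL/kg qd, n = 20) or 3 and 10 mg/kg/day po by gavage qd (n = 15 per group). Tail-cuff blood pressure on day 0, 7, 14 and 21. Plasma taken at day 22 end. Unpaired t test, mean ± SEM.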

Artery = test: Inhibition of U46619-induced contractions in porcine coronary artery rings; type: functional; details: Sus scrofa
Cytochrome P450 2C8 = molecular target: T1, Cytochrome P450 2C8 (Homo sapiens, UniProt P10632); test: Inhibition of human liver microsomes CYP2C8 using amodiaquine as substrate; type: ADME
T1 sequence (P10632 whole entry): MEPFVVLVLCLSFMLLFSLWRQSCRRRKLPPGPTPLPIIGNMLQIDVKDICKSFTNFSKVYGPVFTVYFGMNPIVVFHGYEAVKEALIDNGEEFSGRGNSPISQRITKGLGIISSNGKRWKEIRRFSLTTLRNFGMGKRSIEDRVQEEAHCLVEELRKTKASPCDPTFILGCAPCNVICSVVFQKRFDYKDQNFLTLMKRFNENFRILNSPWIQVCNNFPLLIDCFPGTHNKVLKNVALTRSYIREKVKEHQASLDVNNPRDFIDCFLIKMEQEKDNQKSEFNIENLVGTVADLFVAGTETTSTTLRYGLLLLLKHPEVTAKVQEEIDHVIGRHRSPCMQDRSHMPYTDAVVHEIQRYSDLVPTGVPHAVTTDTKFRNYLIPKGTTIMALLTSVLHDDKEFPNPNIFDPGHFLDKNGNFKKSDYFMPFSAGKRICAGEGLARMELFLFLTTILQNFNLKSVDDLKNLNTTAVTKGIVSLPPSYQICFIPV

Rattus norvegicus [12] = test: Antihypertensive activity in L-NAME-treated renin transgenic rat co-expressing RenTG(mRRen2)27 assessed as reduction in proteinuria administered qd via oral gavage up to 21 days; type: functional; procedure, shortened: as §4
[13] = molecular target: T2, Guanylate cyclase soluble subunit alpha-1 (Rattus norvegicus) (UniProt P19686); test: Stimulation of rat recombinant sGCalpha1 subunit expressed in CHO cells using alpha-[32P]GTP as substrate assessed as >=3 fold increase in [32P]cGMP formation after 10 mins by radioimmunoassay; type: cell-based
T2 sequence (whole entry): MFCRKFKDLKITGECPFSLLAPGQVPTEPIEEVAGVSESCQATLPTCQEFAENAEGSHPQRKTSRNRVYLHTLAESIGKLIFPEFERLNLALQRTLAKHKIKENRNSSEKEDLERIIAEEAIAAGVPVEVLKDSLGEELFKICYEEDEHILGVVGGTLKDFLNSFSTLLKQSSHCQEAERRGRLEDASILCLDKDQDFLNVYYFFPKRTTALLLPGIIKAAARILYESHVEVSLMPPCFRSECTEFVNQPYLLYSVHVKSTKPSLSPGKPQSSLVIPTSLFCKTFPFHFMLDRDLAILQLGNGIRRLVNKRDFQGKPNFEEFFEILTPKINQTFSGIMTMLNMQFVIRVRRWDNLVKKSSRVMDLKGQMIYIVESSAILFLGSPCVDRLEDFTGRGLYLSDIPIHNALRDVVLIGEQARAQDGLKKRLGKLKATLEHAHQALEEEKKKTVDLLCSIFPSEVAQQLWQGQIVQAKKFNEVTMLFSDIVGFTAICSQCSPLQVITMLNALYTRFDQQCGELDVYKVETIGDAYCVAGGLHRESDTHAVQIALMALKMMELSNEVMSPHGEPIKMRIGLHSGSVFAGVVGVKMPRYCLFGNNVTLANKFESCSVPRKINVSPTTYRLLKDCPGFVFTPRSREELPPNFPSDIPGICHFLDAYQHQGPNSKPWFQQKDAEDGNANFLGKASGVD

Cytochrome P450 3A4, sequence (P08684 whole entry): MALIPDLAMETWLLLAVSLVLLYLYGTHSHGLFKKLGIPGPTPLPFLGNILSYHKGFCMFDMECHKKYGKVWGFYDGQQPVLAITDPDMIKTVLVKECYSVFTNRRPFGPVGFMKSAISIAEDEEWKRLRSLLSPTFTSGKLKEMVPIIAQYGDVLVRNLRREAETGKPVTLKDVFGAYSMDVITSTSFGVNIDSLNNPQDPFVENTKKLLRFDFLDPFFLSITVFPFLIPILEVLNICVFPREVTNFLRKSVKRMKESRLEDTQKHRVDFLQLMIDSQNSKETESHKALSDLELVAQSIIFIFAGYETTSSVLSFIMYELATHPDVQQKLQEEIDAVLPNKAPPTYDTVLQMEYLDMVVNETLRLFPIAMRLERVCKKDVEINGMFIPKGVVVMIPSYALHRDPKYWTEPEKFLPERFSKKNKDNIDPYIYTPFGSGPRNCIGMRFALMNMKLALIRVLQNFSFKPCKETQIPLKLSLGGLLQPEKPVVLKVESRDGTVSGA

## COC(=O)Nc1c(N)nc(-c2nn(Cc3ccccc3F)c3ncc(F)cc23)nc1N [VERICIGUAT]
[1]
  half-life: 3.4 h
Cytochrome P450 3A4
  IC50: > 50000 nM
Rattus norvegicus [2]
  survival at 3 mg/kg: 70%
[3]
  bioavailability: 65%
[4]
  EC50: 10.6 nM
[5]
  clearance: 5 mL/min/kg
[6]
  Drug metabolism: Metabolite_Detected
[7]
  CLhep predicted at 1 µM: 1.67 mL/min/kg
[8]
  EC50: 39 nM
Heart [9]
  Activity: Non-Toxic
Saphenous artery
  IC50: 5.8 nM
Heart [10]
  Activity: Dose-dependent effect
Rattus norvegicus [11]
  Activity: Active
Artery
  IC50: 956 nM
Cytochrome P450 2C8
  IC50: > 50000 nM
Rattus norvegicus [12]
  Activity: Dose-dependent effect
[13]
  MEC: 0.3 µM
